Measurements published in ChEMBL document CHEMBL4024725, “Design, synthesis, and biological evaluation of NAD(P)H: Quinone oxidoreductase (NQO1)-targeted oridonin prodrugs possessing indolequinone moiety for hypoxia-selective activation” (Eur J Med Chem, 2017).
Calls of active or inactive are those of the source. The rule behind the calls is not given here.

Tests used:
A549 [1] = test: Disruption of mitochondrial membrane potential in human A549 cells assessed as collapse of mitochondrial membrane potential at 0.5 uM after 48 hrs by JC1 staining based flow cytometric method (reference value: 4.6%)
[2] = biological target: NAD(P)H dehydrogenase [quinone] 1 (Homo sapiens) (UniProt P15559); test: Substrate activity at recombinant human NQO1 expressed in Escherichia coli assessed as compound decomposition at […] in presence of NADH and FAD measured within 40 mins by HPLC analysis
Chain of NAD(P)H dehydrogenase [quinone] 1 (Homo sapiens) (P15559 whole entry): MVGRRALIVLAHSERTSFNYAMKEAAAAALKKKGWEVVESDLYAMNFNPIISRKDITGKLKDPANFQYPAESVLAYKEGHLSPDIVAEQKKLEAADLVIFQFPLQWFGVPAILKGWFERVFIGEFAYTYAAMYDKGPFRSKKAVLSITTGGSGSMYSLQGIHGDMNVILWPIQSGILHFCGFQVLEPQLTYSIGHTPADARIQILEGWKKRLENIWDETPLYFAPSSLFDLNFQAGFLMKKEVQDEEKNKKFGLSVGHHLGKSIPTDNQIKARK
Outline: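 Lyophilized human DT-diaphorase was used. Final mixture: 25 mM TRIS pH 7.4 buffer, 0.15 mM compound from a DMSO stock, 0.2 mM NADH, FAD (printed […]), and enzyme 2.0 mU/µL. Enzyme-free controls were included. Mixtures were stirred at 37 °C and monitored by C18 reversed-phase HPLC with methanol/water gradient starting 50:50 at 1 mL/min.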

A549 [3] = test: Induction of apoptosis in human A549 cells expressing NQO1 assessed as morphological changes by measuring chromatin condensation at 0.5 uM after 36 hrs by Hoechst 33342 staining based fluorescence microscopic analysis relative to control; type: functional
Outline: (§1)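 Cells were seeded at about 5 × 10^4 per well and exposed to 0, 0.125, 0.25 or 0.5 µM for 36 h. They were washed in PBS, fixed in 4% paraformaldehyde for 30 min, and stained with 20 µg/ml Hoechst 33342 for 15 min at room temperature in the dark. Chromatin condensation was scored by fluorescence microscopy.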

A549 [4] = test: Induction of apoptosis in human A549 cells expressing NQO1 assessed as increase in TUNEL positive cells by light microscopic analysis; type: functional, cell-based
Outline: (§2)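 Treated cells were fixed in 3.7% buffered formaldehyde for 10 min at room temperature and pretreated with H2O2. TdT end-labelling ran 1 h at 37 °C, followed by DAB for 10 min and methyl green counterstain. Dark-brown nuclei were counted by light microscopy among 100 random cells. Mean ± SD of three independent experiments.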

A549 [5] = test: Induction of apoptosis in human A549 cells expressing NQO1 assessed as increase in cytochrome C level after 48 hrs by Western blot analysis; type: functional, cell-based
Outline: (§3)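 A549 and H596 cells were treated 48 h with 0, 0.25, 0.5 or 1.0 µM, then lysed on ice and cleared at 13000g. Aliquots of 20 µg protein were separated by 8–12% SDS-PAGE and blotted to PVDF. Membranes were probed overnight at 4 °C with antibodies to caspase-3, -8, -9, cytochrome C, Bax and Bcl-xl, then HRP secondaries with ECL detection. β-actin served as loading control.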

A549 [6] = test: Induction of ROS generation in human A549 cells expressing NQO1 at 0.25 to 1 uM after 36 hrs by DCF-DA staining based flow cytometric method; type: functional, cell-based
Outline: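 A549 and H596 cells were exposed to 0, 0.25, 0.5 or 1 µM for 36 h. They were then loaded with DCF-DA, […] as printed, for 15 min at 37 °C, harvested, and resuspended in PBS. DCF fluorescence was read by flow cytometry, excitation 480 nm, emission 525 nm.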

A549 [7] = test: Induction of apoptosis in human A549 cells expressing NQO1 assessed as increase in Bax expression after 48 hrs by Western blot analysis; type: functional, cell-based
Outline: as §3

NCI-H596 [8] = test: Induction of apoptosis in NQO1 deficient human NCI-H596 cells assessed as morphological changes by measuring chromatin condensation at 0.5 uM after 36 hrs by Hoechst 33342 staining based fluorescence microscopic analysis relative to control; type: functional
Outline: as §1

A549 [9] = test: Cell cycle arrest in human A549 cells expressing NQO1 assessed as accumulation at G1 phase at 0.5 uM after 48 hrs by propidium iodide staining based flow cytometric analysis (reference value: 54.84%); type: functional
A549 [10] = test: Cell cycle arrest in human A549 cells expressing NQO1 assessed as accumulation at S phase at 0.125 uM after 48 hrs by propidium iodide staining based flow cytometric analysis (reference value: 32.51%); type: functional
A549 [11] = test: Cell cycle arrest in human A549 cells expressing NQO1 assessed as accumulation at G1 phase at 0.25 uM after 48 hrs by propidium iodide staining based flow cytometric analysis (reference value: 54.84%); type: functional
[12] = Selectivity ratio of IC50 for NQO1 deficient human NCI-H596 cells to IC50 for human A549 cells; type: functional
Outline: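 MTT assay. Cells were grown in RPMI 1640 with 10% FBS and penicillin/streptomycin at 37 °C, 5% CO2, seeded at 10000 cells/mL, and allowed to attach for 24 h. Fresh medium with a compound concentration series was added, DMSO ≤0.25%, for 72 h at 37 °C. Absorbance was read at 560 nm. Wells were run in quadruplicate, and values are means of three independent experiments. Selectivity = IC50(H596)/IC50(A549).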

A549 [13] = test: Induction of apoptosis in human A549 cells expressing NQO1 assessed as decrease in Bcl-xl expression at 0.25 to 0.5 uM after 48 hrs by Western blot analysis; type: functional, cell-based
Outline: as §3

NCI-H596 [14] = test: Induction of apoptosis in NQO1 deficient human NCI-H596 cells assessed as TUNEL positive cells at 0.25 to 1 uM by light microscopic analysis; type: functional, cell-based
Outline: as §2

A549 [15] = test: Cell cycle arrest in human A549 cells expressing NQO1 assessed as accumulation at G1 phase at 0.125 uM after 48 hrs by propidium iodide staining based flow cytometric analysis (reference value: 54.84%); type: functional

## C=C1C(=O)[C@@]23C(=O)O[C@H]4CCC(C)(C)C5C(=O)OC[C@]54[C@H]2CC[C@@H]1[C@H]3OC(=O)CCCC(=O)OCc1cn(C)c2c1C(=O)C(OC)=CC2=O (stereo not given in full)
A549 [1]
  Activity: 31.4%
[2]
  Drug degradation: Active
A549 [3]
  Activity: 30%
A549 [4]
  Activity: Dose-dependent effect
A549 [5]
  Activity: Dose-dependent effect
A549 [6]
  Activity: Active
A549 [7]
  Activity: Dose-dependent effect
NCI-H596 [8]
  Activity: 12.6%
A549 [9]
  Activity: 56.25%
A549 [10]
  Activity: 31.88%
A549 [11]
  Activity: 57.37%
[12]
  Ratio IC50: 5.72
A549 [13]
  Activity: Active
NCI-H596 [14]
  Activity: inactive
A549 [15]
  Activity: 53.38%
